{"source": "ChEMBL document CHEMBL1157710", "about": "“Identification of triazinoindol-benzimidazolones as nanomolar inhibitors of the Mycobacterium tuberculosis enzyme TDP-6-deoxy-d-xylo-4-hexopyranosid-4-ulose 3,5-epimerase (RmlC)” (Bioorg Med Chem, 2010)", "key": {"[1]": {"biological_target": "T1, dTDP-4-dehydrorhamnose 3,5-epimerase (Mycobacterium tuberculosis (strain CDC 1551 / Oshkosh), UniProt P9WH10)", "T1 sequence (P9WH10 whole entry)": "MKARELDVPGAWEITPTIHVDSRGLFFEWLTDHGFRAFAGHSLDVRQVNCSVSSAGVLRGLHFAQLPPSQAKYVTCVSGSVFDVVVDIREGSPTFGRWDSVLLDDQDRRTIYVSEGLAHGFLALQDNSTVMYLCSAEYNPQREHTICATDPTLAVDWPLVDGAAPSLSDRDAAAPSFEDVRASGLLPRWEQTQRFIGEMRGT", "experiment": "Inhibition of Mycobacterium tuberculosis RmlC expressed in Escherichia coli by spectrophotometry", "how_it_was_run": "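96-well absorbance assay at 340 nm (NADPH to NADP) in 200 μl of 50 mM MOPS pH 7.4 with 10% glycerol, 0.01% Triton X-100 and 1 mM MgCl2. Final RmlC 70 nM, RmlD 5 nM, TDP-KDX 200 μM, NADPH 25 μM; compound added in 4 μl DMSO. Reactions were started with RmlC and followed 80 min; IC50 came from initial velocities.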"}, "[2]": {"test_system": "Mycobacterium tuberculosis", "experiment": "Antimycobacterial activity against Mycobacterium tuberculosis H37Rv by microbroth dilution method", "type": "functional"}, "[3]": {"biological_target": "T2, dTDP-4-dehydrorhamnose 3,5-epimerase (Mycobacterium tuberculosis (strain CDC 1551 / Oshkosh)) (UniProt P9WH10)", "T2 sequence (whole entry)": "T1 sequence (P9WH10 whole entry)", "experiment": "Inhibition of Mycobacterium tuberculosis RmlC expressed in Escherichia coli at 0.25 uM by spectrophotometry"}, "[4]": {"biological_target": "T2, dTDP-4-dehydrorhamnose 3,5-epimerase (Mycobacterium tuberculosis (strain CDC 1551 / Oshkosh))", "experiment": "Reversible inhibition of Mycobacterium tuberculosis RmlC expressed in Escherichia coli by time-dependence study", "how_it_was_run": "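RmlD, TDP-KDX and NADPH were added, and the NADPH fluorescence decrease was followed over 200 min. Slopes from the later phase were compared with a no-compound control.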"}, "[5]": {"experiment": "Cytotoxicity against HAEC after 24 hrs", "parameters": "species or system Homo sapiens", "how_it_was_run": "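Human aortic endothelial cells were seeded at 1000 cells/well in EGM-2 and held 24 hr at 37 °C. They were then exposed 24 hr at 37 °C to a 16-point 2-fold series (final 100 μM to 3 nM) with a DMSO solvent control. Viability was read by CellTiter-Glo luminescence after 10 min, in triplicate.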"}, "[6]": {"biological_target": "T2, dTDP-4-dehydrorhamnose 3,5-epimerase (Mycobacterium tuberculosis (strain CDC 1551 / Oshkosh))", "experiment": "Competitive inhibition of Mycobacterium tuberculosis RmlC expressed in Escherichia coli assessed as increase in Km of TDP-KDX", "how_it_was_run": "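Competitive-mode test: TDP-KDX varied 0–100 μM with inhibitor at 0, 0.1, 0.15 and 0.2 μM. Km and Vmax were fitted by non-linear regression. Km(obs) was plotted against inhibitor concentration, and Ki was taken from the slope (Km/Ki, Km as y-intercept).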"}, "[7]": {"biological_target": "T2, dTDP-4-dehydrorhamnose 3,5-epimerase (Mycobacterium tuberculosis (strain CDC 1551 / Oshkosh))", "experiment": "Inhibition of Mycobacterium tuberculosis RmlC expressed in Escherichia coli at 5 uM by spectrophotometry"}, "[8]": {"biological_target": "T3, dTDP-4-dehydrorhamnose 3,5-epimerase /dTDP-4-dehydrorhamnose reductase (Mycobacterium tuberculosis (strain ATCC 25618 / H37Rv), UniProt P9WH09+P9WH11)", "T3 sequence (P9WH09 whole entry)": "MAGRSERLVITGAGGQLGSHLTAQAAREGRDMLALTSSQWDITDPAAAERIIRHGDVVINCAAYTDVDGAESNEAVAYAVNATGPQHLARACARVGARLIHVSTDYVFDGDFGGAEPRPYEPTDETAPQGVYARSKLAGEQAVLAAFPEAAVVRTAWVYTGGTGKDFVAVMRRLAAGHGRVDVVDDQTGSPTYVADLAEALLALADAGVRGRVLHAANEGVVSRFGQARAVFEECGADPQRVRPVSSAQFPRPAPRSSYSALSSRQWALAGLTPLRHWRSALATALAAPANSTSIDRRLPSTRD", "T3 sequence (P9WH11 whole entry)": "T1 sequence (P9WH10 whole entry)", "experiment": "Inhibition of Mycobacterium tuberculosis RmlC/RmlD expressed in Escherichia coli by spectrophotometry", "how_it_was_run": "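Final RmlC 2.63 × 10−4 μg/μl, RmlD 6.53 × 10−4 μg/μl, NADPH 25 μM, TDP-KDX 200 μM. A 16-point 2-fold series (55 μM to 1.7 nM) was read as the 90-min drop in 340/460 nm fluorescence at 25 °C, in triplicate. IC50 came from a 4-parameter logistic fit.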"}, "[9]": {"biological_target": "T2, dTDP-4-dehydrorhamnose 3,5-epimerase (Mycobacterium tuberculosis (strain CDC 1551 / Oshkosh))", "experiment": "Inhibition of Mycobacterium tuberculosis RmlC expressed in Escherichia coli at 0.5 uM by spectrophotometry"}}, "note": "pIC50, pKi: −log10 of the molar value. Calls of active or inactive are those of the source. The calls are words filed in the database; no cut-off is given here.", "data": [{"smiles": "O=c1[nH]c2ccccc2n1CCCSc1nnc2c(n1)[nH]c1ccccc12", "values": [{"measurement": "pIC50", "setting": "[1]", "result": 5.48}]}, {"smiles": "C=CCn1c2ccccc2c2nnc(SCn3c(=O)[nH]c4ccccc43)nc21", "values": [{"measurement": "pIC50", "setting": "[1]", "result": 4.99}]}, {"smiles": "Cn1c2ccccc2c2nnc(SCCCn3c(=O)[nH]c4ccccc43)nc21", "values": [{"measurement": "MIC", "setting": "[2]", "result": 9, "unit": "mg/L"}, {"measurement": "pIC50", "setting": "[1]", "result": 6.30}]}, {"smiles": "C=CCn1c2ccccc2c2nnc(S(=O)(=O)CCCn3c(=O)[nH]c4ccccc43)nc21", "values": [{"measurement": "pIC50", "setting": "[1]", "result": 6.40}]}, {"smiles": "CCn1c2ccccc2c2nnc(SCCCn3c(=O)[nH]c4ccccc43)nc21", "values": [{"measurement": "inhibition", "setting": "[3]", "result": 52, "unit": "%"}, {"measurement": "inhibition", "setting": "[4]", "result": "Active"}, {"measurement": "pIC50", "setting": "[5]", "result": 4.12}, {"measurement": "Activity", "setting": "[6]", "result": "Active"}, {"measurement": "inhibition", "setting": "[7]", "result": 83, "unit": "%"}, {"measurement": "IC50", "setting": "[8]", "result": 0.398, "unit": "µM"}, {"measurement": "MIC", "setting": "[2]", "result": 19, "unit": "mg/L"}, {"measurement": "inhibition", "setting": "[9]", "result": 72, "unit": "%"}, {"measurement": "pIC50", "setting": "[1]", "result": 6.70}, {"measurement": "pKi", "setting": "[1]", "result": 7.00}]}, {"smiles": "C=CCn1c2ccc(C)cc2c2nnc(SCCCn3c(=O)[nH]c4ccccc43)nc21", "values": [{"measurement": "MIC", "setting": "[2]", "result": 25, "unit": "mg/L"}, {"measurement": "pIC50", "setting": "[1]", "result": 4.70}]}, {"smiles": "CCn1c2ccccc2c2nnc(S(=O)(=O)CCCn3c(=O)[nH]c4ccccc43)nc21", "values": [{"measurement": "pIC50", "setting": "[1]", "result": 6.10}]}, {"smiles": "CCCn1c2ccccc2c2nnc(SCCCn3c(=O)[nH]c4ccccc43)nc21", "values": [{"measurement": "MIC", "setting": "[2]", "result": 9, "unit": "mg/L"}, {"measurement": "pIC50", "setting": "[1]", "result": 5.90}]}, {"smiles": "O=c1[nH]c2ccccc2n1CCCSc1nnc2c3ccccc3n(Cc3ccccc3)c2n1", "values": [{"measurement": "MIC", "setting": "[2]", "result": "> 50", "unit": "mg/L"}, {"measurement": "pIC50", "setting": "[1]", "result": 5.54}]}, {"smiles": "C=CCn1c2ccccc2c2nnc(SCCCn3c(=O)[nH]c4ccccc43)nc21", "values": [{"measurement": "MIC", "setting": "[2]", "result": 13, "unit": "mg/L"}, {"measurement": "pIC50", "setting": "[1]", "result": 6.92}, {"measurement": "pKi", "setting": "[1]", "result": 7.21}]}]}
